≈ marks a conversion by molar mass, not a printed value.
Legend:
Enterococcus faecalis [1] = experiment: Antibacterial activity against Enterococcus faecalis MB76 after 24 hrs by microdilution assay; assay type: functional; conditions: MB76, 24 h
Outline: (§1)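 Broth microdilution MIC, run as in an earlier cited report. Strains are clinical isolates identified by standard methods and MALDI-TOF; E. faecalis MB19 and MB51 are Ligurian seawater isolates. Highest concentration tested was 128 μg/mL. MICs are given in μg/mL and μM, with oxacillin and vancomycin as reference antibiotics.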

Enterococcus faecalis [2] = experiment: Antibacterial activity against Vancomycin resistant Enterococcus faecalis MB1 after 24 hrs by microdilution assay; assay type: functional; conditions: MB1, 24 h; outline: as §1
Enterococcus avium = experiment: Antibacterial activity against Enterococcus avium MB119 after 24 hrs by microdilution assay; assay type: functional; conditions: MB119, 24 h
Outline: (§2)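 Broth microdilution MIC against clinical or seawater-isolated strains (identified by standard procedures and MALDI-TOF), with compound solutions and testing as in earlier work. MIC reported in μg/mL and μM.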

Enterococcus faecium [3] = experiment: Antibacterial activity against Enterococcus faecium MB2 after 24 hrs by microdilution assay; assay type: functional; conditions: MB2, 24 h; outline: as §2
[4] = system: Staphylococcus lugdunensis; experiment: Antibacterial activity against Staphylococcus lugdunensis MB96 after 24 hrs by microdilution assay; assay type: functional; conditions: MB96, 24 h; outline: as §2
Enterococcus gallinarum = experiment: Antibacterial activity against Vancomycin resistant Enterococcus gallinarum MB111 after 24 hrs by microdilution assay; assay type: functional; conditions: MB111, 24 h; outline: as §1
Staphylococcus capitis = experiment: Antibacterial activity against Methicillin-resistant Staphylococcus capitis MB71 after 24 hrs by microdilution assay; assay type: functional; conditions: MB71, 24 h; outline: as §1
Staphylococcus hominis = experiment: Antibacterial activity against Methicillin-resistant Staphylococcus hominis MB124 after 24 hrs by microdilution assay; assay type: functional; conditions: MB124, 24 h; outline: as §1
Enterococcus faecium [5] = experiment: Antibacterial activity against Enterococcus faecium MB3 after 24 hrs by microdilution assay; assay type: functional; conditions: MB3, 24 h; outline: as §2
[6] = system: Staphylococcus saprophyticus; experiment: Antibacterial activity against Staphylococcus saprophyticus MB41 after 24 hrs by microdilution assay; assay type: functional; conditions: MB41, 24 h; outline: as §2
[7] = system: Staphylococcus epidermidis; experiment: Antibacterial activity against Methicillin-resistant Staphylococcus epidermidis MB165 after 24 hrs by microdilution assay; assay type: functional; conditions: MB165, 24 h; outline: as §1
Staphylococcus aureus [8] = experiment: Antibacterial activity against Methicillin-resistant Staphylococcus aureus MB18 after 24 hrs by microdilution assay; assay type: functional; conditions: MB18, 24 h; outline: as §1
[9] = system: Staphylococcus epidermidis; experiment: Antibacterial activity against Methicillin-resistant Staphylococcus epidermidis MB169 after 24 hrs by microdilution assay; assay type: functional; conditions: MB169, 24 h; outline: as §1
Enterococcus faecalis [10] = experiment: Antibacterial activity against Vancomycin resistant Enterococcus faecalis MB19 after 24 hrs by microdilution assay; assay type: functional; conditions: MB19, 24 h; outline: as §1
[11] = system: Enterococcus casseliflavus; experiment: Antibacterial activity against Vancomycin resistant Enterococcus casseliflavus MB159 after 24 hrs by microdilution assay; assay type: functional; conditions: MB159, 24 h; outline: as §1
Enterococcus faecalis [12] = experiment: Bacteriostatic activity against Enterococcus faecalis MB1 assessed as ratio of reduction in bacterial growth at 4 times MIC by time kill assay; assay type: functional
Outline: (§3)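 Time-kill curves: viable cell counts of susceptible strains recorded with or without compound at 4 × MIC.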

Bos taurus [13] = organism: Bos taurus; experiment: Modulation of ATP synthase in bovine rod outer segments assessed as inhibition of ATP production at 80 ug/ml in presence of Ap5A adenylate kinase inhibitor by luciferin/luciferase chemiluminescent method relative to control
Outline: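 Bovine rod OS (5 μg) preincubated 5 min at 37 °C in Tris/HCl pH 7.4 with KCl, EGTA, MgCl2, 0.6 mM ouabain, 0.25 mM Ap5A, 5 mM KH2PO4, 20 mM succinate, 0.35 mM NADH and ampicillin. Synthesis started with 0.1 mM ADP and stopped with perchloric acid. ATP read by luciferin/luciferase luminescence. Samples at 80 μg/mL; 30 μM resveratrol as positive control. Triplicates, ANOVA/Bonferroni.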

Enterococcus faecalis [14] = experiment: Antibacterial activity against Vancomycin resistant Enterococcus faecalis MB51 after 24 hrs by microdilution assay; assay type: functional; conditions: MB51, 24 h; outline: as §1
Staphylococcus warneri = experiment: Antibacterial activity against Methicillin-resistant Staphylococcus warneri MB74 after 24 hrs by microdilution assay; assay type: functional; conditions: MB74, 24 h; outline: as §1
[15] = system: Staphylococcus haemolyticus; experiment: Antibacterial activity against Methicillin-resistant Staphylococcus haemolyticus MB115 after 24 hrs by microdilution assay; assay type: functional; conditions: MB115, 24 h; outline: as §1
Enterococcus durans = experiment: Antibacterial activity against Enterococcus durans MB113 after 24 hrs by microdilution assay; assay type: functional; conditions: MB113, 24 h; outline: as §2
Staphylococcus aureus [16] = experiment: Antibacterial activity against Methicillin-resistant Staphylococcus aureus MB188 after 24 hrs by microdilution assay; assay type: functional; conditions: MB188, 24 h; outline: as §1
Enterococcus faecium [17] = experiment: Bacteriostatic activity against Enterococcus faecium MB152 assessed as ratio of reduction in bacterial growth by measuring order of magnitude at 4 times MIC by time kill assay; assay type: functional; outline: as §3
Enterococcus faecium [18] = experiment: Antibacterial activity against Enterococcus faecium MB152 after 24 hrs by microdilution assay; assay type: functional; conditions: MB152, 24 h; outline: as §2
Staphylococcus simulans = experiment: Antibacterial activity against Staphylococcus simulans MB94 after 24 hrs by microdilution assay; assay type: functional; conditions: MB94, 24 h; outline: as §2
Bos taurus [19] = organism: Bos taurus; experiment: Modulation of ATP synthase in bovine rod outer segments assessed as inhibition of ATP hydrolysis at 80 ug/ml in presence of Ap5A adenylate kinase inhibitor by pyruvate kinase/lactate dehydrogenase assay relative to control
Enterococcus faecium [20] = experiment: Modulation of ATP synthase in Enterococcus faecium MB152 assessed as inhibition of ATP production at 5 times MIC after 2 hrs by BacTiter-Glo Assay
Outline: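 Whole-cell ATP assay. VRE strain grown overnight in Mueller Hinton broth at 37 °C, diluted 1:10^6 in fresh broth and grown 2 h, then adjusted by OD600. Manool added at 5 × MIC. Samples taken at 0 and 2 h and mixed 1:1 with BacTiter-Glo for 5 min at room temperature. Luminescence converted via an ATP standard curve (1–0.001 pmol) to pmol/cfu. Broth serves as negative control. Three experiments in triplicate, Student's t test.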

[21] = system: Staphylococcus epidermidis; experiment: Bacteriostatic activity against Staphylococcus epidermidis MB165 assessed as ratio of reduction in bacterial growth at 4 times MIC by time kill assay; assay type: functional; outline: as §3
Staphylococcus aureus [22] = experiment: Bacteriostatic activity against Methicillin-resistant Staphylococcus aureus MB18 assessed as ratio of reduction in bacterial growth at 4 times MIC by time kill assay; assay type: functional

| SMILES | MIC (Enterococcus faecalis [1]) [µM] | MIC (Enterococcus faecalis [2]) [µM] | MIC (Enterococcus avium) [µM] | MIC (Enterococcus faecium [3]) | MIC [4] | MIC (Enterococcus gallinarum) [µM] | MIC (Staphylococcus capitis) | MIC (Staphylococcus hominis) | MIC (Enterococcus faecium [5]) [µM] | MIC [6] | MIC [7] | MIC (Staphylococcus aureus [8]) | MIC [9] | MIC (Enterococcus faecalis [10]) [µM] | MIC [11] [µM] | Ratio (Enterococcus faecalis [12]) | inhibition (Bos taurus [13]) [%] | MIC (Enterococcus faecalis [14]) [µM] | MIC (Staphylococcus warneri) | MIC [15] | also measured |
| --- | --- | --- | --- | --- | --- | --- | --- | --- | --- | --- | --- | --- | --- | --- | --- | --- | --- | --- | --- | --- | --- |
| CC1=CC(=O)O[C@@H]1C/C=C(\C)CC[C@@H]1[C@@]2(C)CCC[C@@]3(C)C(=O)O[C@@H](C[C@@]1(C)O)[C@H]23 | 308 (≈ 128 µg/mL) | 154 (≈ 64.1 µg/mL) | 154 (≈ 64.1 µg/mL) | > 128 µg/mL | 308 µM | 154 (≈ 64.1 µg/mL) | 154 µM | > 128 µg/mL | 308 (≈ 128 µg/mL) | > 128 µg/mL | 308 µM | 308 µM | > 128 µg/mL | 308 (≈ 128 µg/mL) | 308 (≈ 128 µg/mL) | 1 - 2 | 79 | 154 (≈ 64.1 µg/mL) | 308 µM | > 128 µg/mL | MIC (Enterococcus durans): > 128 µg/mL; MIC (Staphylococcus aureus [16]): > 128 µg/mL; Ratio (Enterococcus faecium [17]): 1 - 2; MIC (Enterococcus faecium [18]): 308 µM (≈ 128 µg/mL); MIC (Staphylococcus simulans): > 128 µg/mL |
| C=C[C@@](C)(O)CC[C@H]1C(=C)CC[C@H]2C(C)(C)CCC[C@]12C [MANOOL] | 110 (≈ 32 µg/mL) | 55 (≈ 16 µg/mL) | 28 (≈ 8.13 µg/mL) | 14 µM | > 128 µg/mL | 14 (≈ 4.07 µg/mL) | > 128 µg/mL | > 128 µg/mL | 28 (≈ 8.13 µg/mL) | > 128 µg/mL | > 128 µg/mL | > 128 µg/mL | > 128 µg/mL | 110 (≈ 32 µg/mL) | 55 (≈ 16 µg/mL) | 1 - 2 | 60 | 55 (≈ 16 µg/mL) | > 128 µg/mL | > 128 µg/mL | inhibition (Bos taurus [19]): 92%; inhibition (Enterococcus faecium [20]): 30%; MIC (Enterococcus durans): 55 µM; MIC (Staphylococcus aureus [16]): > 128 µg/mL; Ratio (Enterococcus faecium [17]): 1 - 2; MIC (Enterococcus faecium [18]): 28 µM (≈ 8.13 µg/mL); MIC (Staphylococcus simulans): > 128 µg/mL |
| COC(=O)[C@]1(C)CCC[C@@]2(C)[C@H]1[C@@H](O)C[C@@](C)(O)[C@@H]2CC/C(C)=C/C[C@H]1OC(=O)C=C1C | 286 (≈ 128 µg/mL) | 143 (≈ 64.1 µg/mL) | 143 (≈ 64.1 µg/mL) | 286 µM | > 128 µg/mL | 286 (≈ 128 µg/mL) | 286 µM | 286 µM | 286 (≈ 128 µg/mL) | > 128 µg/mL | 286 µM | 286 µM | > 128 µg/mL | 286 (≈ 128 µg/mL) | 143 (≈ 64.1 µg/mL) | 1 - 2 | 60 | 143 (≈ 64.1 µg/mL) | 286 µM | > 128 µg/mL | MIC (Enterococcus durans): 286 µM; MIC (Staphylococcus aureus [16]): > 128 µg/mL; Ratio (Enterococcus faecium [17]): 1 - 2; MIC (Enterococcus faecium [18]): 143 µM (≈ 64.1 µg/mL); MIC (Staphylococcus simulans): > 128 µg/mL |
| C=C[C@@](C)(O)CC[C@@H]1[C@@]2(C)CCCC(C)(C)[C@@H]2CC[C@@]1(C)O | 207 (≈ 63.9 µg/mL) | 104 (≈ 32.1 µg/mL) | 207 (≈ 63.9 µg/mL) | 104 µM | 104 µM | 207 (≈ 63.9 µg/mL) | 104 µM | 104 µM | 104 (≈ 32.1 µg/mL) | 104 µM | 207 µM | 104 µM | 207 µM | 104 (≈ 32.1 µg/mL) | 207 (≈ 63.9 µg/mL) | 1 - 2 | 70 | 207 (≈ 63.9 µg/mL) | 104 µM | 207 µM | Ratio [21]: 1 - 2; Ratio (Staphylococcus aureus [22]): 1 - 2; MIC (Enterococcus durans): 104 µM; MIC (Staphylococcus aureus [16]): 104 µM; Ratio (Enterococcus faecium [17]): 1 - 2; MIC (Enterococcus faecium [18]): 207 µM (≈ 63.9 µg/mL); MIC (Staphylococcus simulans): 207 µM |

— ChEMBL document CHEMBL4610084, “Antibacterial and ATP Synthesis Modulating Compounds from Salvia tingitana” (2020)
